# High-throughput results (PubChem BioAssay)
# An excerpt weighted towards active compounds, which were near 4.2% of everything screened.
# Rad51 HR inh – blocks human Rad51 in homologous recombination | hRad51 DNA strand exchange, fluorescence dequenching | Q06609 | AID 1385 | inhibition, % at 10 µM | 200,000 tested, 0.085% active;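 active = inhibition above 40% at the single screening dose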;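 note: 0% = DMSO control wells and 100% = blanks with heterologous ssDNA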
# Target sequence (Q06609 whole entry, looked up): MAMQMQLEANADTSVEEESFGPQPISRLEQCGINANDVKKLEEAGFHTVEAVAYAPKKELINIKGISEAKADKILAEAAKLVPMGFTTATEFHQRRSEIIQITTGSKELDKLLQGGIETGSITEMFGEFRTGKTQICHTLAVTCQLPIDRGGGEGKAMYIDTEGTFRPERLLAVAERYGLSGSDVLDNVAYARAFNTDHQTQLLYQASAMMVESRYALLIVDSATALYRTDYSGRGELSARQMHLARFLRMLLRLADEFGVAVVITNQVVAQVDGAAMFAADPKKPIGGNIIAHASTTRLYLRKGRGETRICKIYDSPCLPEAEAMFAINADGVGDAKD
#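 Test system: preformed human Rad51 ssDNA filaments. Compound dosing: single dose, 10 µM final compound. Incubation: filaments 15 min 37 °C, then compound 30 min. Technique: FRET fluorescence dequenching, excitation 485 nm, emission 520 nm. Read-out basis: percent inhibition from fluorescence, normalised to plate control and blank means. Benchmarks: plate controls and plate blanks.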
# WT yeast gro inh – growth inhibition of WT yeast, mitochondrial fusion screen | mitochondrial fusion phenotypic screen, WT strain | inhibition, % at 10 µM | 190,000 tested, 2.1% active | AID 1362; in the data active = inhibition above about 58%; tested in S. cerevisiae
# SKKanGAS inh – blocks kanamycin growth of S. pyogenes SKKanGAS strain. inhibition, % at 7.5 µM. 300,000 tested, 1.3% active. AID 1662. BacTiter-Glo, 6 h;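 active = mean replicate score, as percent of positive control median, at least 50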;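 note: strain carries kanamycin resistance gene driven by streptokinase promoter and grows in 40 µg/ml kanamycin; loss of luminescence reflects streptokinase promoter inhibition or plain growth inhibition; 0% = median of DMSO wells and 100% = positive control at its reference dose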
# Cl transport mod – modulates chloride dependent transport by human KCC2 | KCC2 cells, thallium flux FluoZin-2 fluorescence | B-score of Tl+ flux slope (higher = more flux/activation; lower = inhibition) at 10 µM | Q9H2X9 | 190,000 tested, 2.2% active;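 active = thallium flux slope and its plate-corrected score both differing from the plate sample mean at a set confidence after two filtering rounds, in either direction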;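 note: slope of fluorescence scaled to starting intensity during 10 to 20 s after thallium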
# Ins promoter up – MIN6 insulin promoter up-regulation; MIN6 insulin promoter-GFP reporter, high-content imaging; hits give high values; z-score at 5 µM; 190,000 tested, 0.3% active; AID 1625;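 active = z-score above 3 at 5 µM with at least 500 cells counted in the well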
# Autophagy mod – alters autophagy in cells | MEF GFP-LC3 puncta imaging; test concentration mostly 10 µM | calls only at 10 µM (by protocol) | 190,000 tested, 0.98% active;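 active = percentage of spot-positive cells more than 3 SD above its plate mean, without a fluorescence outlier flag or 80% toxicity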;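 note: spot-positive cell cutoff set from DMSO-treated cells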
# * hit, by the source's call; i = inactive; u = inconclusive; x = not tested or not shown; + = active, no number.
SMILES,Rad51 HR inh,WT yeast gro inh,SKKanGAS inh,Cl transport mod,Ins promoter up,Autophagy mod
COc1ccc(-c2nnc(SCC(=O)Nc3sc4c(c3C#N)CCCC4)n2-c2ccccc2)cc1,0,-23,16,0.96,0.16,+
Cc1cc(O)c(CN(C)C)c2c1C(=O)/C(=C/c1ccco1)O2,x,x,6,x,x,x
COCCCNC(=S)Nc1ccc(CC(=O)O)cc1,-22,-12,-5,0.44,0.33,i
Cc1cc(F)ccc1S(=O)(=O)NCC1CC2CCC1C2 (centres undefined),x,x,3,x,x,x
Cc1sc2cc3c(c(C(=O)c4ccccc4)[n+]2c1C)-c1cccc2cccc-3c12,x,70*,55*,-3.3,u,i
O=C(Cn1cccc1C(=O)c1ccccc1)NCCCN1CCOCC1,8,x,-7,x,-0.02,i
COCCNCC(=O)Nc1ccc(C)c(S(=O)(=O)N2CCCCC2)c1,-1,-9,-19,0.12,0.66,i
Nc1c(C(=O)OCC2CCCO2)c2nc3ccccc3nc2n1C1CCCC1 (centres undefined),6,-4,6,x,-1.1,i
CC(C)C(NS(=O)(=O)c1cccc2nsnc12)C(=O)Nc1nc2ccc(Cl)cc2s1 (centres undefined),x,62*,0,-0.099,-1.2,i
NC(=O)NC(=O)CSc1nnc(-c2ccco2)n1Cc1ccccc1,-2,-7,-1,-0.79,0.01,i
COc1ccc(NC(=O)c2cc(-c3ccccc3Cl)no2)cc1,0,85*,0,0.13,x,i
O=C(Nc1ccc(F)cc1)c1ccccc1NS(=O)(=O)N1CCCC1,x,34,1,-0.86,0.45,i
CCOc1ccc(NC(=O)NC(=O)N(C)S(=O)(=O)c2ccc(C)cc2)cc1,32,4,1,0.29,x,i
CNC(=O)c1nnsc1S(=O)(=O)c1ccc(Cl)cc1,-3,69*,1,-0.43,0.44,i
CCOC(=O)C1(CCOc2ccccc2)CCN(CC(O)CO)CC1 (centres undefined),x,x,-14,x,x,x
CC(=O)c1ccc(N2CCN(C(=O)c3ccc(-c4ccccc4)cc3)CC2)cc1,x,x,2,x,x,x
Cc1cc2nnc(SCC(=O)NCC(c3ccccc3)N(C)C)n2c2ccccc12 (centres undefined),x,x,4,x,x,x
CC(=O)Nc1ccc(NC(=O)C(OC(=O)c2ccccc2)C(OC(=O)c2ccccc2)C(=O)O)cc1 (centres undefined),17,-12,-2,-0.12,0.12,i
COc1cccc(N2C(=O)/C(=C\c3cccs3)NC2=S)c1,28,4,3,4.8,x,i
CCCN1CCC(NC(=O)C2CC=CCC2C(=O)O)CC1 (centres undefined),x,x,0,x,x,x
COc1ccc(/C=C/C(=O)NC(=S)NNC(=O)c2ccco2)cc1,-3,-9,78*,11*,0.04,i
Cc1ccc2nc(-c3ccc(NC(=S)NC4CC(C)(C)NC(C)(C)C4)cc3)sc2c1,20,60*,58*,-2.3,-0.21,i
CCN(C(=O)CSc1nc2cc(C(=O)OC)ccc2c(=O)n1Cc1ccco1)c1cccc(C)c1,3,18,27,0.00052,4.5*,i
COCCn1c(SCC(=O)Nc2ccc(F)cc2)nc2c([nH]c3ccccc32)c1=O,x,x,51*,x,x,x
CC(=O)/C(C#N)=C1\NC(=O)C(Cc2ccccc2C)S1 (centres undefined),-19,x,11,-0.97,1.4,x
SMILES,Rad51 HR inh,WT yeast gro inh,SKKanGAS inh,Cl transport mod,Ins promoter up,Autophagy mod
Cc1cccc2c1NC(=O)C2(O)N1CCCC(C)C1 (centres undefined),x,x,3,x,x,x
CC(C)(O)c1[nH]c2ccc(C(F)(F)F)cc2c1C(C)(C)O,x,x,8,x,x,x
CC1CN(c2ccccc2)CCN1Cc1nc(Cc2ccccc2)no1 (centres undefined),5,8,-5,-0.68,0.41,i
O=C(Nc1nc2ccccc2[nH]1)c1ccc(Cl)cc1,x,x,18,x,x,x
COc1ccccc1N1CCN(C(=O)c2oc3c(c2C)C(=O)CC(C)(C)C3)CC1,x,x,-1,x,x,x
O=c1ccn(Cc2ccc(F)cc2)c2ccnc(C(F)(F)F)c12,13,7,4,-2.3,0.05,i
CN(C)c1ccc(/C=C/c2c([N+](=O)[O-])c(=O)n(C)c(=O)n2C)cc1,x,x,52*,x,x,x
NNC(=O)c1cccc(COc2ccc3c(c2)CCC3)c1,x,81*,10,-1,0.02,i
Cc1ccc2nc(SCC(=O)N(CC(C)C)c3c(N)n(Cc4ccccc4)c(=O)[nH]c3=O)[nH]c2c1,-4,x,-1,0.27,-0.07,x
Cc1cnc(CNC(=O)C2CCC(=O)N(CCc3ccc(Cl)cc3)C2)cn1 (centres undefined),x,x,-2,x,x,x
Cc1nn(-c2ccccc2)c2nc(C(F)(F)F)[nH]c(=O)c12,0,-20,-8,-0.47,0.63,i
Cn1c(-c2c(N)n(CCCc3ccccc3)c3nc4ccccc4nc23)nc2ccccc21,-7,49,113*,-0.057,0.57,+
COc1ccc(O[C@H]2C=C[C@@H](c3ccccc3)O[C@@H]2CO/N=C(\C)CCC(=O)OC[C@H]2O[C@H](c3ccccc3)C=C[C@@H]2Oc2ccc(OC)cc2)cc1,x,-8,6,0.27,-0.47,i
O=C(CSc1nnc(Cc2ccccc2)o1)NC1CC2CCC1C2 (centres undefined),1,-9,4,-1.3,x,i
O=C(N/N=C/c1cc([N+](=O)[O-])ccc1O)c1c[nH]c2ccccc12,x,x,66*,-0.83,x,x
CCN1CCN(c2ccc(NC(=O)c3cccc(F)c3)cc2Cl)CC1,0,-9,-6,0.52,-0.32,i
C=C(C)COc1ccc(-c2nc(N)ncc2-c2ccc(OC)cc2)c(O)c1,-7,84*,x,1.8,-0.66,i
CCOc1ccc(NC(=S)NCCCc2ccccc2)cc1,-8,70*,6,-3,-0.18,i
Clc1cc(CSc2ccccc2)nc(-c2ccccc2)n1,8,5,58*,0.38,-0.29,i
O=C(N=Nc1c(O)n(Cc2ccccc2)c2ccccc12)c1cc2ccccc2cc1O,-4,70*,28,0.17,-0.92,i
COc1ccc(NC(=O)c2cccnc2Nc2ccc(OC)cc2)cc1,-2,-8,-2,-0.32,0.59,i
O=C(Nc1ccccc1F)NC1CCCCCCC1,x,x,50*,x,x,x
Cc1nc(N2CCN(c3ccccc3)CC2)c2c3c(sc2n1)CCC3,x,74*,x,x,u,x
N#Cc1c(C(F)(F)F)cc(-c2ccccc2)nc1SCC(=O)Nc1sc2c(c1C#N)CCC2,4,20,7,x,-0.03,+
COC(=O)CSc1nnc(NC(=O)C2CC(=O)N(c3ccc(F)cc3)C2)s1 (centres undefined),x,x,50*,x,x,x
Cc1nn(Cc2c(F)c(F)c(F)c(F)c2F)c(C)c1NC(=O)c1cccc(COc2ccc(Cl)cc2)c1,2,10,13,0.65,-0.87,i
Clc1ccc(/C=N/N2CCN(Cc3ccccc3Cl)CC2)cc1,1,66*,18,-0.4,-0.63,i
CCN(CC(=O)NC(C)(C)C)Cc1nc2c(Br)cc(Br)cc2c(=O)[nH]1,x,x,51*,0.76,-0.48,x
CCCCc1ccc(NC(=S)NCc2ccccc2OC)cc1,-1,65*,59*,0.41,-1.6,i
COc1cccc(N2CCN(c3ncnc4c3[nH]c3ccccc34)CC2C)c1 (centres undefined),-2,65*,26,-1.6,u,i
